Results published in ChEMBL document CHEMBL4334458, “Design, synthesis and antibacterial evaluation of novel 15-membered 11a-azahomoclarithromycin derivatives with the 1, 2, 3-triazole side chain” (Eur J Med Chem, 2019).
In brackets after ≈: the same amount, converted by molar mass. Activity calls are given as the source filed them. No cut-off for these calls is given here.

How the values were obtained:
Streptococcus pneumoniae [1] = assay: Bacteriostatic activity against erythromycin-resistant Streptococcus pneumoniae AB11 expressing the ermB and mefA by time-kill curve assay; format: functional, organism-based
Staphylococcus aureus [2] = assay: Antibacterial activity against penicillin-resistant Staphylococcus aureus ATCC 31007 incubated for 24 hrs by broth dilution method; format: functional; settings: ATCC 31007, 24 h
Streptococcus pneumoniae [3] = assay: Antibacterial activity against erythromycin-resistant Streptococcus pneumoniae AB11 expressing the ermB and mefA incubated for 24 hrs by broth dilution method; format: functional
Streptococcus pyogenes [4] = assay: Antibacterial activity against erythromycin-susceptible Streptococcus pyogenes 1 clinical isolate incubated for 24 hrs by broth dilution method; format: functional
Method in brief: (§1)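 CLSI broth microdilution in cation-adjusted Mueller-Hinton broth. Twofold dilutions spanned 0.25–128 or 0.5–256 µg/mL, with CAM and AZM as controls. Log-phase bacteria were added and incubated 24 h at 37 °C. MIC was read by turbidity as the concentration of the last clear well.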

Staphylococcus aureus [5] = assay: Antibacterial activity against erythromycin-susceptible Staphylococcus aureus ATCC 25923 incubated for 24 hrs by broth dilution method; format: functional; settings: ATCC 25923, 24 h; method in brief: as §1
Streptococcus pneumoniae [6] = assay: Ratio of MBC to MIC for erythromycin-resistant Streptococcus pneumoniae AB11 expressing the ermB and mefA; format: functional
Escherichia coli = assay: Antibacterial activity against penicillin-susceptible Escherichia coli ATCC 25922 incubated for 24 hrs by broth dilution method; format: functional; settings: ATCC 25922, 24 h; method in brief: as §1
Streptococcus pneumoniae [7] = assay: Bactericidal activity against erythromycin-resistant Streptococcus pneumoniae AB11 expressing the ermB and mefA at 1 to 4 times MIC incubated for up to 9 hrs by time-kill curve assay; format: functional, organism-based
Streptococcus pneumoniae [8] = assay: Antibacterial activity against erythromycin-resistant Streptococcus pneumoniae B1 expressing the ermB incubated for 24 hrs by broth dilution method; format: functional
Streptococcus pneumoniae [9] = assay: Bacteriostatic activity against erythromycin-resistant Streptococcus pneumoniae AB11 expressing the ermB and mefA at 1 to 4 times MIC incubated for 9 to 24 hrs by time-kill curve assay; format: functional, organism-based
Staphylococcus aureus [10] = assay: Antibacterial activity against methicillin-resistant Staphylococcus aureus ATCC 43300 incubated for 24 hrs by broth dilution method; format: functional; settings: ATCC 43300, 24 h
Bacillus subtilis = assay: Antibacterial activity against penicillin-susceptible Bacillus subtilis ATCC 9372 incubated for 24 hrs by broth dilution method; format: functional; settings: ATCC 9372, 24 h; method in brief: as §1
Streptococcus pyogenes [11] = assay: Antibacterial activity against erythromycin-resistant Streptococcus pyogenes 2 clinical isolate incubated for 24 hrs by broth dilution method; format: functional
Pseudomonas aeruginosa = assay: Antibacterial activity against penicillin-susceptible Pseudomonas aeruginosa ATCC 27853 incubated for 24 hrs by broth dilution method; format: functional; settings: ATCC 27853, 24 h; method in brief: as §1
Streptococcus pneumoniae [12] = assay: Bactericidal activity against erythromycin-resistant Streptococcus pneumoniae AB11 expressing the ermB and mefA incubated for 24 hrs followed by re-plating on tryptic soy agar plates for 24 hrs by broth microdilution assay; format: functional
Method in brief: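 Follows the 24 h, 37 °C CAMH broth microdilution MIC plate; contents of clear wells plated onto tryptic soy agar and incubated 24 h at 37 °C; MBC taken as the lowest concentration giving no colonies.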

Staphylococcus aureus [13] = assay: Bactericidal activity against erythromycin-susceptible Staphylococcus aureus ATCC 25923 incubated for 24 hrs followed by re-plating on tryptic soy agar plates for 24 hrs by broth microdilution assay; format: functional; settings: ATCC 25923, 24 h
Method in brief: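 Built on the broth microdilution MIC set-up (CAMH, 24 h, 37 °C). After 24 h, contents of clear wells were plated on tryptic soy agar and incubated 24 h at 37 °C. MBC was taken as the lowest concentration giving no colonies.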

MCF7 = assay: Cytotoxicity against human MCF7 cells assessed as viable cells up to 32 ug/ml incubated for 24 hrs by MTT assay; format: cell-based; settings: mcf7, 24 h
Method in brief: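 MCF-7 cells were seeded at 10^4 cells/well and allowed to settle overnight. Compound was added for 24 h, with CAM as control and DMSO as vehicle control. MTT (5 mg/mL stock) was then added for 4 h at 37 °C, formazan dissolved in DMSO for 10 min, and absorbance read at 570 nm. Read-out was percent viable cells.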

Staphylococcus aureus [14] = assay: Ratio of MBC to MIC for erythromycin-susceptible Staphylococcus aureus ATCC 25923; format: functional

CCCCc1ccc(-c2cn(C[C@@H]3CN(C)C[C@@H](C)[C@@H](O)[C@H](C)C[C@@](C)(OC)[C@H](O[C@@H]4O[C@H](C)C[C@H](N(C)C)[C@H]4O)[C@@H](C)[C@H](O[C@H]4C[C@@](C)(OC)[C@@H](O)[C@H](C)O4)[C@@H](C)C(=O)O3)nn2)cc1
Activity (Streptococcus pneumoniae [1]): Dose-dependent effect | MIC (Staphylococcus aureus [2]): 8 µg/mL (≈ 8.71 µM) | MIC (Streptococcus pneumoniae [3]): 8 µg/mL (≈ 8.71 µM) | MIC (Streptococcus pyogenes [4]): 8 µg/mL (≈ 8.71 µM) | MIC (Staphylococcus aureus [5]): 8 µg/mL (≈ 8.71 µM) | Ratio (Streptococcus pneumoniae [6]): 8 | MIC (Escherichia coli): > 128 µg/mL | Activity (Streptococcus pneumoniae [7]): Active | MIC (Streptococcus pneumoniae [8]): 64 µg/mL (≈ 69.7 µM) | Activity (Streptococcus pneumoniae [9]): Active | MIC (Staphylococcus aureus [10]): 8 µg/mL (≈ 8.71 µM) | MIC (Bacillus subtilis): 32 µg/mL (≈ 34.8 µM) | MIC (Streptococcus pyogenes [11]): 8 µg/mL (≈ 8.71 µM) | MIC (Pseudomonas aeruginosa): > 128 µg/mL | MBC (Streptococcus pneumoniae [12]): 64 µg/mL (≈ 69.7 µM)

CO[C@]1(C)C[C@@H](C)[C@H](O)[C@H](C)CN(C)C[C@H](COCc2cn(-c3ccccn3)nn2)OC(=O)[C@H](C)[C@@H](O[C@H]2C[C@@](C)(OC)[C@@H](O)[C@H](C)O2)[C@H](C)[C@H]1O[C@@H]1O[C@H](C)C[C@H](N(C)C)[C@H]1O
MIC (Staphylococcus aureus [2]): > 256 µg/mL | MBC (Staphylococcus aureus [13]): > 128 µg/mL | MIC (Streptococcus pneumoniae [3]): 128 µg/mL (≈ 143 µM) | MIC (Streptococcus pyogenes [4]): 0.5 µg/mL (≈ 0.56 µM) | MIC (Staphylococcus aureus [5]): ≤ 0.25 µg/mL | Activity (MCF7): Non-Toxic | MIC (Escherichia coli): 64 µg/mL (≈ 71.7 µM) | MIC (Streptococcus pneumoniae [8]): > 256 µg/mL | MIC (Staphylococcus aureus [10]): > 256 µg/mL | MIC (Bacillus subtilis): ≤ 0.25 µg/mL | MIC (Streptococcus pyogenes [11]): 128 µg/mL (≈ 143 µM) | Ratio (Staphylococcus aureus [14]): >512 | MIC (Pseudomonas aeruginosa): 16 µg/mL (≈ 17.9 µM)
